These results are taken from ChEMBL document CHEMBL2380224, “Fragment-based ligand design of novel potent inhibitors of tankyrases” (J Med Chem, 2013).

Data set [1] in a line: Thermodynamic solubility of the compound in pION buffer at 500 uM after 18 hrs at pH 4.0 by UV-spectrophotometric analysis. It counts as physicochemical. The note with it: read-out: Therm_solubility. Put shortly:
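A 50 mM DMSO stock was diluted into pH 4.0 pION buffer (final 500 μM test compound) and incubated sealed for 18 h. Samples were vacuum filtered, discarding the first filtrate used to wet the filter. Filtrate was mixed 1:1 with 1-propanol for UV read-out.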

Data set [2] deals with T1, Poly [ADP-ribose] polymerase tankyrase-2 (Homo sapiens, UniProt Q9H2K2).
T1 sequence (Q9H2K2 whole entry): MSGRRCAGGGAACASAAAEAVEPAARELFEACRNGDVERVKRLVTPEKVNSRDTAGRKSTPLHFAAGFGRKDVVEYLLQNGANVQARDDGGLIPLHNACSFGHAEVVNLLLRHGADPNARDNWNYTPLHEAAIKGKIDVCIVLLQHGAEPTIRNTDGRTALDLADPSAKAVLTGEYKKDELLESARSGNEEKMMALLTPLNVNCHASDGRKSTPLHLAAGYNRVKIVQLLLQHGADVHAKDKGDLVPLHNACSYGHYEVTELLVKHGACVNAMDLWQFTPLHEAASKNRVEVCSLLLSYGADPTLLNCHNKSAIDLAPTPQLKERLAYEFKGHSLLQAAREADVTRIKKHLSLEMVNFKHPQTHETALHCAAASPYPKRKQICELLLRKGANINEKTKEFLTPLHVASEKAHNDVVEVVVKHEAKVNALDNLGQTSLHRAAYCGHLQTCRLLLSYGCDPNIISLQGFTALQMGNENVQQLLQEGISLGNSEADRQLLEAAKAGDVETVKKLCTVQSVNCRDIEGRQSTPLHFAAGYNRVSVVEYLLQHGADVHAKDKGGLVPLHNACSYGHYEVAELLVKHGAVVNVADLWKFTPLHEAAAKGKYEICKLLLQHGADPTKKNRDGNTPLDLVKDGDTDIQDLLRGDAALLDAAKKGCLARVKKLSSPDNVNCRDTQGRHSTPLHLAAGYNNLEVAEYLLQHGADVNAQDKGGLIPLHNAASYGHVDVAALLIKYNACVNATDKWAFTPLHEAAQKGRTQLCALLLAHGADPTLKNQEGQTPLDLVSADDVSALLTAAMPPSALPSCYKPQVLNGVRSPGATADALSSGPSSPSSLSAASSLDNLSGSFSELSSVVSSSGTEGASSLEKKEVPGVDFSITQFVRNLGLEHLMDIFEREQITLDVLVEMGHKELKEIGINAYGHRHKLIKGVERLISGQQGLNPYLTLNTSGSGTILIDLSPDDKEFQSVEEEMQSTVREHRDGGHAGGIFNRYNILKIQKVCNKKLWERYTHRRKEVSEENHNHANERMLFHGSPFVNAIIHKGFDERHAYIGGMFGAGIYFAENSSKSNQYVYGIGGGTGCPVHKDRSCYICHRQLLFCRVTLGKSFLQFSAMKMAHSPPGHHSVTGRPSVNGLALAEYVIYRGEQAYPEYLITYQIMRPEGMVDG
As to the kind of experiment: Inhibition of auto-PARsylation of GST-tagged TNKS2 PARP domain (947 to 1162) (unknown origin) expressed in Escherichia coli BL21(DE3) after 2 hrs by LC/MS analysis.

Data set [3] has as its target T2, Poly [ADP-ribose] polymerase tankyrase-2 (Homo sapiens) (UniProt Q9H2K2).
T2 sequence (whole entry): T1 sequence (Q9H2K2 whole entry)
As to the kind of experiment: Binding affinity to TNKS2 PARP domain (947 to 1162) (unknown origin) expressed in Escherichia coli BL21(DE3) assessed as thermal stabilization at 125 uM by differential scanning flourimetric analysis. In short, it runs like this: (§1)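 DSF dose−response. TNKS2 at 0.2 mg/mL with SYPRO Orange (5×). Compounds were serially diluted in 100% DMSO at 50× the assay concentration. Chymotrypsin (1/100 TNKS2 mass equivalents) was added to the protein–dye mix just before the run. Scanned 25−80 °C at about 2 °C/min, ex 490/em 575 nm, and Tm shift was taken against the DMSO control.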

The target of data set [4] is T1, Poly [ADP-ribose] polymerase tankyrase-2. Description: Binding affinity to 6His-tagged TNKS2 PARP domain (947 to 1162) (unknown origin) expressed in Escherichia coli BL21(DE3) by surface plasmon resonance analysis. In short, it runs like this: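 SPR on a Biacore instrument. Running buffer: 20 mM PBS pH 7.4, 0.05% Tween20, 2% DMSO. His-tagged TNKS2 (20 μg/mL in 20 mM PBS pH 7.4) was capture-coupled at 10 μL/min onto a Ni²⁺/NHS doubly preactivated NTA chip, to a target of 5000 RU.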

Data set [5] concerns the target T2, Poly [ADP-ribose] polymerase tankyrase-2 (Homo sapiens). As to the kind of experiment: Binding affinity to TNKS2 PARP domain (947 to 1162) (unknown origin) expressed in Escherichia coli BL21(DE3) assessed as thermal stabilization at 1 mM by differential scanning flourimetric analysis. In short, it runs like this:
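Fragment screen by DSF. TNKS2 at 0.2 mg/mL with SYPRO Orange (5×). Compound added from 50 mM DMSO stocks, giving final 1 mM and 2% DMSO; DMSO controls on each plate. Scanned 25−80 °C at about 2 °C/min, fluorescence ex 490/em 575 nm. Curves inspected visually; Tm fitted to sigmoidal transitions.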

Data set [6] has as its target Protein mono-ADP-ribosyltransferase PARP6 (Homo sapiens, UniProt Q2NL67). Description: Inhibition of PARP6 (unknown origin).
In data set [7] the target is T2, Poly [ADP-ribose] polymerase tankyrase-2 (Homo sapiens). Description: Binding affinity to TNKS2 PARP domain (947 to 1162) (unknown origin) expressed in Escherichia coli BL21(DE3) assessed as thermal stabilization by differential scanning flourimetric analysis. In short, it runs like this: as §1
Data set [8] addresses T3, Protein mono-ADP-ribosyltransferase TIPARP (Homo sapiens) (UniProt Q7Z3E1).
T3 sequence (whole entry): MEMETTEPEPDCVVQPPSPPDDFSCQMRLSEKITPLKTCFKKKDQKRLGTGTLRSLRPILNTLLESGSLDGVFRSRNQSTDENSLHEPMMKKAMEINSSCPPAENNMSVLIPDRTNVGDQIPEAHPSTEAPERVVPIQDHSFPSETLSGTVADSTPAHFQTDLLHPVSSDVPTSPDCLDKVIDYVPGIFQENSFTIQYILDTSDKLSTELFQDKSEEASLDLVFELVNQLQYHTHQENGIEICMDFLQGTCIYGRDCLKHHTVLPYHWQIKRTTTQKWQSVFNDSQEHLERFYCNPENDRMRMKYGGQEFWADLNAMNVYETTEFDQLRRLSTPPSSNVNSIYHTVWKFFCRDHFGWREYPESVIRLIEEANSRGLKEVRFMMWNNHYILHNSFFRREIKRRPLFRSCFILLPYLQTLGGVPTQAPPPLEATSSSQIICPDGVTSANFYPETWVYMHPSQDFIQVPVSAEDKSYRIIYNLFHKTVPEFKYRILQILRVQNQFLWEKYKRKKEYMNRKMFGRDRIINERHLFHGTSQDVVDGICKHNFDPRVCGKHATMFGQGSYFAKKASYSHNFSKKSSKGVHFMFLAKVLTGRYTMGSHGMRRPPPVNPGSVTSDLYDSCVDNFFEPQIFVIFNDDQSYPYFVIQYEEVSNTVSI
Description: Inhibition of PARP7 (unknown origin) at 10 uM relative to control.

Data set [9] deals with T4, Protein mono-ADP-ribosyltransferase PARP11 (Homo sapiens) (UniProt Q9NR21).
T4 sequence (whole entry): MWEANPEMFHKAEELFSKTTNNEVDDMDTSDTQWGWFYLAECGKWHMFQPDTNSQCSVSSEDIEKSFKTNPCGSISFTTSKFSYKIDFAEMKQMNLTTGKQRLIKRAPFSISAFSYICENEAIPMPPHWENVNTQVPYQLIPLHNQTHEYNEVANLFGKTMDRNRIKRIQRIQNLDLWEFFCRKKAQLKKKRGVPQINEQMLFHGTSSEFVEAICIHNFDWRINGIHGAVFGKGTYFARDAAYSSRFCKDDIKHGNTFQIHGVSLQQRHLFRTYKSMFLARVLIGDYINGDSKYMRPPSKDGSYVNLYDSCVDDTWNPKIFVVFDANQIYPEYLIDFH
Description: Inhibition of PARP11 (unknown origin) at 10 uM relative to control.

Converted amounts (≈) assume the structure as drawn.

Sequence of Protein mono-ADP-ribosyltransferase PARP6 (Q2NL67 whole entry, the tested form may be a part): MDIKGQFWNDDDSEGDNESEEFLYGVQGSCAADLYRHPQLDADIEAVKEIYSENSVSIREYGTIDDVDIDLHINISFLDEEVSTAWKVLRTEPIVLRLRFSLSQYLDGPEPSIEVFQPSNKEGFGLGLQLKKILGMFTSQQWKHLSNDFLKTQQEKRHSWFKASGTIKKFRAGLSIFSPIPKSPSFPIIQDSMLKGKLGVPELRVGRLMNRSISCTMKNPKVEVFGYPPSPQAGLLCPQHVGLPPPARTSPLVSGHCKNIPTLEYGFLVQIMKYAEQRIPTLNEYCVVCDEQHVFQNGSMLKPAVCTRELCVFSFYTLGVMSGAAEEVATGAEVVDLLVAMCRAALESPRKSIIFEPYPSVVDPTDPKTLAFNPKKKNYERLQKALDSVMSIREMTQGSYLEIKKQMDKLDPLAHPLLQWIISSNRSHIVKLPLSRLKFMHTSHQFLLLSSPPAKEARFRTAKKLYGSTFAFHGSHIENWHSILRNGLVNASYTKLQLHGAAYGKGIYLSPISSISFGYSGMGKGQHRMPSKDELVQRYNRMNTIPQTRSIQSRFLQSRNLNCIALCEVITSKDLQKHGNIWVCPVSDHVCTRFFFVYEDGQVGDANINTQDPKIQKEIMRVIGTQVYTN

As for `Cc1cc(=O)[nH]c2cc(-c3ccccc3)ccc12`, the solubility thermodynamic at 18 h, 500 µM in data set [1] is 0.65 µg/mL (≈ 2.76 µM). In data set [2], this compound returned an IC50 of 180 nM. The ΔTm in data set [3] was 3.2 °C. In addition, binding in [4] was characterised by a dissociation constant (Kd) of 900 nM.
`Cc1cc(=O)[nH]c2ccccc12` showed an IC50 in data set [2] of 12000 nM. Besides, the ΔTm in data set [5] turned out to be 1.1 °C.
Compound `COCCNC(=O)c1ccc(-c2ccc3c(C)cc(=O)[nH]c3c2)c(Cl)c1` displayed an IC50 in data set [2] of 9 nM. Moreover, in [3], the ΔTm was 10.1 °C. The compound also gave a dissociation constant (Kd) in data set [4] of 16 nM.
Compound `Cc1cc(=O)[nH]c2cc(-c3ccc(N)cc3Cl)ccc12` returned an IC50 in [2] of 39 nM. Moreover, the ΔTm in [3] turned out to be 9.4 °C. For the same compound, the Kd in data set [4] worked out at 39 nM.
Take `Cc1cc(=O)[nH]c2cc(-c3ccccc3Cl)ccc12`: the solubility thermodynamic at 18 h, 500 µM in data set [1] is less than 0.1 µg/mL. Besides, the IC50 in data set [2] was 9 nM. Further, the ΔTm in data set [3] worked out at 6.3 °C. The same compound came in with a Kd in [4] of 57 nM.
`Cc1cc(=O)[nH]c2cc(-c3ccc(C(=O)O)cc3Cl)ccc12`: the solubility thermodynamic at 18 h, 500 µM in data set [1] came to 4.3 µg/mL (≈ 13.7 µM). In data set [2], this compound registered an IC50 of 21 nM. Further, in data set [3], the ΔTm came to 7.4 °C.
With `Oc1ccc2ccccc2n1`, the IC50 in data set [2] was more than 20000 nM.
For `Cc1cc(=O)[nH]c2cc(-c3ccc(C(=O)NCCN4CCOCC4)cc3Cl)ccc12`, the solubility thermodynamic at 18 h, 500 µM in data set [1] amounted to 42.6 µg/mL (≈ 100 µM). In [2], this compound returned an IC50 of 22 nM. Also, in data set [3], the ΔTm is 9.9 °C. In addition, in [4], the affinity, expressed as Kd, was 18 nM.
In turn, `Oc1nc(-c2ccc(C(F)(F)F)cc2)nc2c1CSCC2` displayed an IC50 in data set [6] of more than 10000 nM.
`Cc1cc(=O)[nH]c2cc(-c3cccc(F)c3)ccc12`: the IC50 in data set [2] stood at 150 nM. Also, the ΔTm in [3] was 4.4 °C.
As for `Cc1cc(=O)[nH]c2cc(-c3ccc(F)cc3)ccc12`, the IC50 in data set [2] worked out at 310 nM. For the same compound, in [3], the ΔTm amounted to 3.1 °C.
For `Cc1cc(=O)[nH]c2ccc(-c3ccccc3)cc12` the same measures were more than 20000 nM and 0.6 °C.
Turning to `O=c1[nH]nc(Cl)c2ccccc12`, the Activity result in [7] is “Dose-dependent effect”. The ΔTm in data set [5] was 1.3 °C.
In data set [2], `COc1ccccc1-c1ccc2c(C)cc(=O)[nH]c2c1` yielded an IC50 of 1370 nM. For the same compound, the ΔTm in data set [3] worked out at 1.5 °C.
Regarding `O=C(c1cc(Cc2n[nH]c(=O)c3ccccc23)ccc1F)N1CCN(C(=O)C2CC2)CC1`, the inhibition in [8] is 84%; in data set [9], 72%.

What is called IC50 is the concentration that inhibits the measured activity by half. As a reminder, the ΔTm is the change in melting temperature against a reference sample. Usually Kd stands for the free concentration of one partner at which half of the binding sites on the other are occupied at equilibrium, for simple one-to-one binding. A high value points to lower affinity. One may read the inhibition as the relative decrease from the control value, in per cent. Higher therefore signals a strong effect.
